In ChEMBL document CHEMBL1154282, “Identification of antiadipogenic constituents of the rhizomes of Anemarrhena asphodeloides” (J Nat Prod, 2009):

Tested on: 3T3-L1
Experiment: Antiadipogenic activity against mouse 3T3L1 cells assessed as inhibition of differentiation after 7 days by oil-red O staining
Type: functional, cell-based
Conditions: 3T3-L1, 168 h
Summary of the method: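 Mouse 3T3-L1 preadipocytes grown to confluence for 48 h, then induced (day 0) in DMEM with 10% FBS, insulin 5 µg/mL, 10 µM rosiglitazone, 1 µM dexamethasone; after 48 h switched to 10% FBS/DMEM + 5 µg/mL insulin, then 10% FBS/DMEM every other day. Compounds added day 0, refreshed every 2 days. Day 7: PBS wash, 10% formalin 10 min, Oil-red O 1 h RT, dye eluted in isopropanol, A500; IC50 derived.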

Row | Compound | IC50
1 | O=C1/C(=C/c2ccc(O)cc2)COc2cc(O)cc(O)c21 | > 100 µM
2 | Cc1c(O)cc2c(c1O)C(=O)/C(=C/c1ccc(O)cc1)CO2 | > 100 µM
3 | C=C[C@H](/C=C\c1ccc(OC)cc1)c1ccc(O)cc1 | 45.9 µM
4 | COc1cc(O)ccc1C(=O)/C=C/c1ccc(O)cc1 | 41.8 µM
5 | O=C(C#Cc1ccc(O)cc1)c1ccc(O)cc1 [ANEMARCHALCONYN] | 5.3 µM
6 | COc1ccc(CCCc2ccc(O)cc2)c(O)c1 [BROUSSONIN A] | 74.5 µM
7 | O=C(/C=C/c1ccc(O)cc1)c1ccc(O)cc1O [ISOLIQUIRITIGENIN] | 96.4 µM
8 | C=C[C@H](/C=C\c1ccc(O)cc1)c1ccc(O)cc1 [NYASOL] | > 100 µM
9 | Oc1ccc(/C=C/c2cc(O)cc(O)c2)cc1 [RESVERATROL] | 31.4 µM
